Reference: ChEMBL document CHEMBL5653631, “A Potent and Selective ULK1 Inhibitor Suppresses Autophagy and Sensitizes Cancer Cells to Nutrient Stress” (iScience, 2018)
Blank lines part the entries; values can stand above or below the molecule they belong to.

Tests used:
[1] = target: Wee1-like protein kinase 2 (Homo sapiens) (UniProt P0C1S8); assay: Inhibition of human recombinant Wee1B at 500 nM related to control ULK1
[2] = target: T1, Serine/threonine-protein kinase Nek11 (Homo sapiens) (UniProt Q8NG66); assay: Inhibition of human recombinant NEK11 at 500 nM in presence of ATP by radiometric assay relative to control
T1 sequence (whole entry): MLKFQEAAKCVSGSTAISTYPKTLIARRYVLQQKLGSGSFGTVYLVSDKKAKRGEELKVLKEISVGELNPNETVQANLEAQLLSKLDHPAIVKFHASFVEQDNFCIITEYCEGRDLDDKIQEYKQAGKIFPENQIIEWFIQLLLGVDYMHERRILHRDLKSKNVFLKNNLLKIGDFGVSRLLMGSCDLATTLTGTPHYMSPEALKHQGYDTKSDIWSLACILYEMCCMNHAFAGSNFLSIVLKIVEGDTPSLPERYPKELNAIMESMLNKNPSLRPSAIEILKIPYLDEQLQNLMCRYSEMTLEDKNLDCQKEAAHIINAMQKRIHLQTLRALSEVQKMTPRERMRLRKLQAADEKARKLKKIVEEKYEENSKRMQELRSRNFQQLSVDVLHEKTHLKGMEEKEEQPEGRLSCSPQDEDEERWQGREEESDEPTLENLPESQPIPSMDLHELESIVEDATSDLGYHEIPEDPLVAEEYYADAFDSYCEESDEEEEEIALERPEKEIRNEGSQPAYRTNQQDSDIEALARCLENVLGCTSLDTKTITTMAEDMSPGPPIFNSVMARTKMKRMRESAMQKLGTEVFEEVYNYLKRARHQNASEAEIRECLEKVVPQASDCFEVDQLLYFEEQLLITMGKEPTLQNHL

[3] = target: Myosin light chain kinase 2, skeletal/cardiac muscle (Homo sapiens) (UniProt Q9H1R3); assay: Inhibition of human recombinant skMLCK at 500 nM related to control ULK1
[4] = target: ALK tyrosine kinase receptor (Homo sapiens) (UniProt Q9UM73); assay: Inhibition of human recombinant ALK at 500 nM related to control ULK1
Procedure, shortened: (§1)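 Panel of 327 recombinant human kinases, each assayed in vitro by radiometric activity assay in duplicate at a single inhibitor concentration per compound, chosen with reference to its ULK1 inhibition. Activity remaining was expressed as percent of vehicle control, and percent inhibition was calculated as 100 minus percent activity remaining.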

[5] = target: Serine/threonine-protein kinase ATR (Homo sapiens) (UniProt Q13535); assay: Inhibition of human recombinant ATR at 500 nM related to control ULK1; procedure, shortened: as §1
[6] = target: T2, Bone morphogenetic protein receptor type-2 (Homo sapiens) (UniProt Q13873); assay: Inhibition of human recombinant BMPR2 at 500 nM in presence of ATP by radiometric assay relative to control
T2 sequence (whole entry): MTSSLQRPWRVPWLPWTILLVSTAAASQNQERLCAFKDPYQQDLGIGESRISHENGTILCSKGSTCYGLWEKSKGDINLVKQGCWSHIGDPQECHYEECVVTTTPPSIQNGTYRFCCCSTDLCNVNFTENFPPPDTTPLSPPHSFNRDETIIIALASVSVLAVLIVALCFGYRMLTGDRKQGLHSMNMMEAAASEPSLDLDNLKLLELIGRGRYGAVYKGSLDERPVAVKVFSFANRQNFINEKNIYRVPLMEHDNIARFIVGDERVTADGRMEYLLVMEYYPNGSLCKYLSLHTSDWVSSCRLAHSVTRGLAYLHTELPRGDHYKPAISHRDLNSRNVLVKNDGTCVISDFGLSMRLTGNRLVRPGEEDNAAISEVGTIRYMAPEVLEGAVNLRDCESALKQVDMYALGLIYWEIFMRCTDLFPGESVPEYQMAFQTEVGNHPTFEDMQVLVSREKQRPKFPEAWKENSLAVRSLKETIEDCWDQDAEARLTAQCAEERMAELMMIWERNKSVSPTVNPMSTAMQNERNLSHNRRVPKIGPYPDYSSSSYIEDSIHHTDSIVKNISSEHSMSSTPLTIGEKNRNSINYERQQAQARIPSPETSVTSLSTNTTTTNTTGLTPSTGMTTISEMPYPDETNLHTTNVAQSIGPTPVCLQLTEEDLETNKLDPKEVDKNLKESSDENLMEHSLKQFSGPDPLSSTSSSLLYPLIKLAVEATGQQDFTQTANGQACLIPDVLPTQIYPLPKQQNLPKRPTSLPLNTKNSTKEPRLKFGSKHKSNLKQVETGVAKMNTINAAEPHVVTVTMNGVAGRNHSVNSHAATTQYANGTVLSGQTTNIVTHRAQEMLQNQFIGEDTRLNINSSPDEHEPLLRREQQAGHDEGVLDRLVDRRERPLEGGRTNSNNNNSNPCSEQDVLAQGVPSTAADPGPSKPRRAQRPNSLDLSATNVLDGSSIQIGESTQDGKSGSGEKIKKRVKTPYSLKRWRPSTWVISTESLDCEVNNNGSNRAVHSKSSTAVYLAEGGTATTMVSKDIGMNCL
Procedure, shortened: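 Part of a radiometric in vitro activity panel of 327 recombinant human kinases. Each kinase was tested in duplicate at one inhibitor concentration. Activity remaining was expressed as a percentage of the vehicle control, and percent inhibition was taken as 100 minus that value.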

[7] = target: BDNF/NT-3 growth factors receptor (Homo sapiens) (UniProt Q16620); assay: Inhibition of human recombinant TRKB at 15 nM in presence of ATP by radiometric assay relative to control
[8] = target: Insulin-like growth factor 1 receptor (Homo sapiens) (UniProt P08069); assay: Inhibition of human recombinant IGF1R at 15 nM in presence of ATP by radiometric assay relative to control
[9] = target: SRSF protein kinase 3 (Homo sapiens) (UniProt Q9UPE1); assay: Inhibition of human recombinant MSSK1 at 15 nM related to control ULK1
[10] = target: Phosphorylase b kinase gamma catalytic chain, skeletal muscle/heart isoform (Homo sapiens) (UniProt Q16816); assay: Inhibition of human recombinant PHKg1 at 40 nM in presence of ATP by radiometric assay relative to control

Sequence of Insulin-like growth factor 1 receptor (Homo sapiens) (P08069 31-736 limits assumed): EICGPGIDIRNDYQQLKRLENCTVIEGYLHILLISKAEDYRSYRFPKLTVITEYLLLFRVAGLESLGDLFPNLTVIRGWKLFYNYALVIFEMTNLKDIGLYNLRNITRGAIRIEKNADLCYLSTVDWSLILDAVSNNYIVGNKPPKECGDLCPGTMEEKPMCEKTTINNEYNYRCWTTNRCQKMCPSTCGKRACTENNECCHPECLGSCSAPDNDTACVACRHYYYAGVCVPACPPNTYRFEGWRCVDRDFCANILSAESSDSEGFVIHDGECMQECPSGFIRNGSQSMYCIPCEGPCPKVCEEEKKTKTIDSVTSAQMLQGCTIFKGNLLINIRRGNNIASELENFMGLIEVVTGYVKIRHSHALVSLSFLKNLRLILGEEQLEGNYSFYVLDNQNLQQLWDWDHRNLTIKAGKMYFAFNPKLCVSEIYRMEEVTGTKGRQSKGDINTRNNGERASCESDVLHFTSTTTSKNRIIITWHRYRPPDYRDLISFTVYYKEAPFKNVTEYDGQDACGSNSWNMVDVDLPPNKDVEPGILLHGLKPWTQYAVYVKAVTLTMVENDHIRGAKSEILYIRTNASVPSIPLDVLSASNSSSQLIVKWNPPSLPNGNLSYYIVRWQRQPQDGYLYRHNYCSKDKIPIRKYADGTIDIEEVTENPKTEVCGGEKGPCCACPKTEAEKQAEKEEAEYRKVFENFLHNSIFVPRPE
Sequence of Insulin-like growth factor 1 receptor (Homo sapiens) (P08069 741-1367 limits assumed): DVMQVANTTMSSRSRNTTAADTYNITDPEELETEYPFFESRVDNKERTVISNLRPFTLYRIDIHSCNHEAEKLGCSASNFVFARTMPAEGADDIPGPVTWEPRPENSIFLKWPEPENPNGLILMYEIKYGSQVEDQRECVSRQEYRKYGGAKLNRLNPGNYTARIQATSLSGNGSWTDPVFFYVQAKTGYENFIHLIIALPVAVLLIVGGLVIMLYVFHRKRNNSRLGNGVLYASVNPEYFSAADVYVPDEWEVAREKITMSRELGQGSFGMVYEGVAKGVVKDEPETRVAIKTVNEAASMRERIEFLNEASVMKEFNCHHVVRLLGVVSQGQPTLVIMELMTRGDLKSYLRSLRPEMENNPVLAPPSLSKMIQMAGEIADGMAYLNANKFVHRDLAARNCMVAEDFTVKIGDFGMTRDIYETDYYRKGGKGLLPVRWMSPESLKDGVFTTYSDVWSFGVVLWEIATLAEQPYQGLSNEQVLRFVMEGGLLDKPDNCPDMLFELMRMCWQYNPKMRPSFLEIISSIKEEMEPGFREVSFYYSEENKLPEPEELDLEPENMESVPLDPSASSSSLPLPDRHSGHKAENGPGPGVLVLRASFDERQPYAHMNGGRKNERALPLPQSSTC
Sequence of BDNF/NT-3 growth factors receptor (Homo sapiens) (Q16620 32-822 limits assumed): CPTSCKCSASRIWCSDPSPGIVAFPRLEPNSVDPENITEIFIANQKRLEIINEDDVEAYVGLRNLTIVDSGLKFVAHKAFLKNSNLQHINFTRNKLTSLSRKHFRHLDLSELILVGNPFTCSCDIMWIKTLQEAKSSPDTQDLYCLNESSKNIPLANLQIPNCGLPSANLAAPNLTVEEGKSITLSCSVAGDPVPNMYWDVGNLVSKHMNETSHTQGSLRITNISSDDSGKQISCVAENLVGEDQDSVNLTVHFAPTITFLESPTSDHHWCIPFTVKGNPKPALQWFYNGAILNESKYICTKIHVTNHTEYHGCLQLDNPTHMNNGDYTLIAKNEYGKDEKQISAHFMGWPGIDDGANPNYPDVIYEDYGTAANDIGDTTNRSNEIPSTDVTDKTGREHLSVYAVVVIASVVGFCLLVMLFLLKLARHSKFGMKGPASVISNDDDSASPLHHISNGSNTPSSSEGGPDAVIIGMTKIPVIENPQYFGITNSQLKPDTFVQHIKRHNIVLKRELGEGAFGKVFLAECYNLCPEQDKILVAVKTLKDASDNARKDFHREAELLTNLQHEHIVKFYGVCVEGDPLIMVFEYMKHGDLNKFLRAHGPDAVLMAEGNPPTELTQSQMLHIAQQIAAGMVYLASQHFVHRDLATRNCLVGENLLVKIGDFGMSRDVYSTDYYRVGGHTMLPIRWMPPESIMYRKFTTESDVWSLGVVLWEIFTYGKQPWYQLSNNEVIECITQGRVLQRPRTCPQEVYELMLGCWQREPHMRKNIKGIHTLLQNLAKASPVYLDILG
Sequence of Serine/threonine-protein kinase ATR (Homo sapiens) (Q13535 whole entry, looked up): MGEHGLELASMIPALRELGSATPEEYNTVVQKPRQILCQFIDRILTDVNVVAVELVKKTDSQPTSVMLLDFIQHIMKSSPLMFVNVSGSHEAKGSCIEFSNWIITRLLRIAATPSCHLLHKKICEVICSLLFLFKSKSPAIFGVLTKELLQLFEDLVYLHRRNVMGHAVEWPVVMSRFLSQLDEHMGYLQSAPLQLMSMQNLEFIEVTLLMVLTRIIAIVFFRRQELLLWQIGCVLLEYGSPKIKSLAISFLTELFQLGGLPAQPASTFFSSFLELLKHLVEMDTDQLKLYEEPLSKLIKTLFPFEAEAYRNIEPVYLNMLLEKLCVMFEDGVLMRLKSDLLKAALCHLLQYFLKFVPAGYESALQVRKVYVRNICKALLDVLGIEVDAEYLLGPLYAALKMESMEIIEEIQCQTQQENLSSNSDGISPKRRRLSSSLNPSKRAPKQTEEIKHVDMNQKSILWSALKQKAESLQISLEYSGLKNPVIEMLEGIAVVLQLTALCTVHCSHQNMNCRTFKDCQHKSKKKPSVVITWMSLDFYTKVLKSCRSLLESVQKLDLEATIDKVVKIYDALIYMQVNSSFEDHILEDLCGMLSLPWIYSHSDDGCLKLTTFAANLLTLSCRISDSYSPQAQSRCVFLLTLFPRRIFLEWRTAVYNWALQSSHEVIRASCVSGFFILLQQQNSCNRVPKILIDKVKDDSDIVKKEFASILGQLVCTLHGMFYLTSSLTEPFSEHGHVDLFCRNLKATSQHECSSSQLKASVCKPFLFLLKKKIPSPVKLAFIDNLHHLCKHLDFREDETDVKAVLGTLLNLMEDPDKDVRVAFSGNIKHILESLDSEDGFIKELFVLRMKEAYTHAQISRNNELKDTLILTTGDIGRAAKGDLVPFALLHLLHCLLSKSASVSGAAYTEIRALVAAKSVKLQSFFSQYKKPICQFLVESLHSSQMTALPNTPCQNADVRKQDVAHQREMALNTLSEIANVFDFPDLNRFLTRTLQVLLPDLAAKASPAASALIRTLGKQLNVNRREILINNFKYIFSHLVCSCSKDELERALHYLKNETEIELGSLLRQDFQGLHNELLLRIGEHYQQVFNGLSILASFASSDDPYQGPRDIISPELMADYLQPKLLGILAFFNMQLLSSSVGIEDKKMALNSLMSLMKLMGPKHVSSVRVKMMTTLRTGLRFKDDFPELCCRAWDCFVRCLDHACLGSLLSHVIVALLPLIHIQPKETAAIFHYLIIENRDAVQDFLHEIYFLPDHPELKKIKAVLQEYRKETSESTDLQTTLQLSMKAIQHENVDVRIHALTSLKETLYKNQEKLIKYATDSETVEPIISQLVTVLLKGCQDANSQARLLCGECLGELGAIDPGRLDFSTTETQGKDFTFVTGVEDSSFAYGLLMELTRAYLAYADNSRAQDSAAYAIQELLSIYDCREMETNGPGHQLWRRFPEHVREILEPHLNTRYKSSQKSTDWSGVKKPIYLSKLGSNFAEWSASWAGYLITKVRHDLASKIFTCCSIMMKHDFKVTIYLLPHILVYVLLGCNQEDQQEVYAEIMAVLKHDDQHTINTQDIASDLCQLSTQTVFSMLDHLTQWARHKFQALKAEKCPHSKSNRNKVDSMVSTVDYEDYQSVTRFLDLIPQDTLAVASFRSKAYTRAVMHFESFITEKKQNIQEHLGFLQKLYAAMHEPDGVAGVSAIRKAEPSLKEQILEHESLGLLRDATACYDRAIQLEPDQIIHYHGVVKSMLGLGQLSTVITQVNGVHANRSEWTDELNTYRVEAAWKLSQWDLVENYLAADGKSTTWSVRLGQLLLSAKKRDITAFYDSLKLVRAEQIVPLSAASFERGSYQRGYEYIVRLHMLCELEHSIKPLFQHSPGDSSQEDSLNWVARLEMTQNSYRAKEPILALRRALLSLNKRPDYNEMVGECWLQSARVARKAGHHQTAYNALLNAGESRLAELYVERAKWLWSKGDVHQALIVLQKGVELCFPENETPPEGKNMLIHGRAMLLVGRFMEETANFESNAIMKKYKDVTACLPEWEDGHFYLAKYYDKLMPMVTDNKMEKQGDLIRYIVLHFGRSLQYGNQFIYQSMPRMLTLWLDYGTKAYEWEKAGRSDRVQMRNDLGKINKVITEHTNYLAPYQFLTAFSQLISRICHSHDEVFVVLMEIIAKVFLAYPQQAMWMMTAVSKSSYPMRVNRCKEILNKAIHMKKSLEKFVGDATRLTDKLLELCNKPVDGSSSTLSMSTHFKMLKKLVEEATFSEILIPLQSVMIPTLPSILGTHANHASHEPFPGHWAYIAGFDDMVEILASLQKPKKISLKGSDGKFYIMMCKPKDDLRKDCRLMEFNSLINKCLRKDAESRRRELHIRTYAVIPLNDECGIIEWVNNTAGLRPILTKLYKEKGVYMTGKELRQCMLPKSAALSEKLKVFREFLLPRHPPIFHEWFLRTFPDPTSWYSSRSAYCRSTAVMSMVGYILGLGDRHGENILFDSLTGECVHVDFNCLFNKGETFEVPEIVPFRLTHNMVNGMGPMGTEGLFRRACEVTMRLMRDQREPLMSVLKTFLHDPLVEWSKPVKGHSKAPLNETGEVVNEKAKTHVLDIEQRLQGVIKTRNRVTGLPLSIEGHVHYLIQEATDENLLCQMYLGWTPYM

- fold change (FC) [1]: 0.03
- inhibition [2]: 8%
- fold change (FC) [3]: 0
- fold change (FC) [4]: 0
- fold change (FC) [5]: 0
- inhibition [6]: 0%
SMILES: CNC(=O)c1ccccc1Oc1nc(Nc2cc(OC)c(OC)c(OC)c2)ncc1Br

- inhibition [7]: 0%
- inhibition [8]: 0%
- fold change (FC) [9]: 0
SMILES: CC(C)[C@H](NC(=O)c1cc(-c2cnn3cc(-c4ccc(OCCN5CCCCC5)cc4)cnc23)cs1)C(F)(F)F

- inhibition [10]: 12%
SMILES: O=C(N[C@@H](C1CC1)C(F)(F)F)c1cc(-c2cnn3cc(-c4ccc(F)cc4)cnc23)cs1
